Screening data as filed in PubChem BioAssay.
In the library only some 29% were active in any assay of this set; here they are far more common.
tolC growth inh = growth inhibitors of E. coli BW25113 tolC mutant | growth inhibition, % at 10 µM (by protocol) | OD615 | AID 573 | 2.2% of 65,000 active;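 active = growth inhibition at or above a cutoff equal to the mean over every tested compound plus 3 SD, cut at about 60% in these data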;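 also: growth measured after 20 h incubation at 37 °C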
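Test system – E. coli BW25113 ΔtolC::kan, tolC deletion mutant strain · Detection – OD at 615 nm · Buffer or medium – LB with kanamycin 50 µg/mL · Times – 20 h compound exposure of bacteria at 37 °C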
CYP2C19 activ = increases human CYP2C19 enzyme activity | P33261 | recombinant CYP2C19, luciferin-H EGE luminescence; stronger effect = higher value; 0 = fully inhibited enzyme, 1 = untreated enzyme | activation factor at 5 µM | 96,000 tested, under 10 active | AID 1025;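 active = activation factor of at least 2 at 5 µM in the primary screen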
CYP2C19 inh = human CYP2C19 inhibition | P33261 | CYP2C19 Supersomes, luciferin-H EGE luminescence, 30 min | inhibition, % at 5 µM | 21% of 96,000 active;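 active = CYP2C19 inhibition above a set limit at 5 µM in the primary screen, cut at about 50% in these data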
CYP2C9 act = activators of human CYP2C9. recombinant CYP2C9, luciferin-H conversion, luminescence; stronger effect = higher value; factor 1 = untreated enzyme, 0 = blocked. P11712. activation factor at 5 µM. 1.4% of 96,000 active;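 active = activation factor of 2 or more for CYP2C9 at a 5 µM dose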
Target sequence (P11712 whole entry, looked up): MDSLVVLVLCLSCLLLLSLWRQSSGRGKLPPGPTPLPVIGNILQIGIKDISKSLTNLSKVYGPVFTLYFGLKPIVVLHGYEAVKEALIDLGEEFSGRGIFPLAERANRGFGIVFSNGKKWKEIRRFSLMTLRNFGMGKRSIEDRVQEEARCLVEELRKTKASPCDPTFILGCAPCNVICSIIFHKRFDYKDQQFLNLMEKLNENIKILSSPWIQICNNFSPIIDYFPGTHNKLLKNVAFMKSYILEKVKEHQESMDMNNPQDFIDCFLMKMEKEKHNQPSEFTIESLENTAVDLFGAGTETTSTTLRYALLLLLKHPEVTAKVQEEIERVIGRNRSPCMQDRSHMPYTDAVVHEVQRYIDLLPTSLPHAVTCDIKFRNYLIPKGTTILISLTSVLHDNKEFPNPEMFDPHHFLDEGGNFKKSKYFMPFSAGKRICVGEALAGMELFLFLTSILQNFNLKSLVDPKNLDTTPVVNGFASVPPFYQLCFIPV
CYP2C9 inhib = human CYP2C9 inhibition | P11712 | inhibition, % at 5 µM | AID 777 | CYP2C9 Supersomes, luciferin-H conversion, luminescence | 20% of 96,000 active;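 active = blocking of liver enzyme CYP2C9 beyond about 50% at 5 µM, limit read from the data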
Ecoli WT expand = growth inhibitors of E. coli BW25113 wild type; growth inhibition, % at 100 µM; 0.15% of 98,000 active; OD600 absorbance;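 active = growth inhibition above about 50% at one test dose, limit read from the data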;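 also: growth measured after 20 h incubation at 37 °C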
Hits are given with their value; i = inactive; nt = no result given.

SMILES	tolC growth inh	CYP2C19 activ	CYP2C19 inh	CYP2C9 act	CYP2C9 inhib	Ecoli WT expand
CCC(CC)NC(=O)c1cc2c(C)nn(Cc3ccccc3Cl)c2s1	nt	i	i	i	71	i
O=S(=O)(NCc1ccc(Cl)cc1)c1ccc(Cl)nc1	nt	i	90	i	i	i
CC(=O)N1CN(S(=O)(=O)c2ccc(C)cc2)CC1C (stereo not drawn)	nt	i	i	i	i	i
CC(C)Cc1nc(N2CCOCC2)c(C#N)c2c1COC(C)(C)C2	i	i	85	i	68	i
CCn1c(SCc2ccc(C(=O)OC)o2)nnc1-c1c[nH]c2ccccc12	i	i	98	i	83	i
Cc1cc(C(=O)NCc2ccco2)cs1	i	i	i	i	i	i
COC(=O)C1=C(C)NC2=C(C(=O)CCC2)C1c1coc2ccccc2c1=O (stereo not drawn)	i	i	i	i	i	i
COc1ccccc1NC(=O)N1CCN(c2ccccc2F)CC1	i	i	i	2.4	i	i
CCOC(=O)N1CCN(C(=O)CSCC(=O)Nc2nc(-c3ccc(OC)cc3)cs2)CC1	i	i	84	i	83	i
COC(=O)Cc1c(C)nc2nc(NCc3cccc([N+](=O)[O-])c3)[nH]n2c1=O	nt	i	i	i	i	i
Cc1ccc(C(=O)NCc2ccco2)cc1S(=O)(=O)Nc1cccc(Cl)c1	nt	i	87.0	i	97.8	i
CC(C)CNc1nc2c(c(=O)n(C)c(=O)n2C)n1Cc1cccc(Br)c1	i	i	i	i	i	i
COc1ccc2c(CC(=O)OCC(=O)N3CCc4ccccc43)coc2c1	i	i	i	i	i	i
CCCCOc1ccc(C(=O)N/C(=C\c2ccc(OC)cc2)C(=O)OCc2ccco2)cc1	nt	i	i	i	65	i
COc1cccc(NC(=O)CSc2nc(C)cs2)c1	nt	i	81.9	i	i	i
COc1ccc(CC(=O)Nc2oc(-c3ccccc3)c(-c3ccccc3)c2C#N)cc1OC	i	nt	nt	nt	nt	i
O=C(CSc1nc(-c2ccccc2)c(-c2ccccc2)[nH]1)N1CCN(S(=O)(=O)c2ccccc2)CC1	nt	i	86	i	80	i
COc1ccc(CCN2C(=O)C3CC(C)=C(C)CC3C2=O)cc1OC (stereo not drawn)	nt	i	i	i	i	i
CCCc1nc(N2CCOCC2)c2sc(=S)n(-c3ccccc3)c2n1	nt	i	i	i	i	i
O=C(OCc1ccccc1)N1CCOCCOCCN(C(=O)OCc2ccccc2)CCOCCOCC1	nt	i	i	i	84	i
Cn1c(SCCS(=O)(=O)c2ccc(Cl)cc2)nnc1-c1ccccc1	i	i	i	i	i	i
CC1CN(C(=O)C2CCCN2S(=O)(=O)c2ccc(Cl)cc2)CC(C)O1 (stereo not drawn)	i	i	i	i	i	i
Cc1cccc(CCNS(=O)(=O)c2ccc(S(=O)(=O)N3CCCCC3)cc2)c1	nt	i	i	i	i	i
O=C(O)CCC(=O)Nc1ccc(S(=O)(=O)N2CCCC2)cc1	i	i	50.5	i	i	i
CCOC(=O)C1=C(C)N=c2s/c(=C/c3ccccc3)c(=O)n2C1c1ccc(OC)c(OC)c1 (stereo not drawn)	nt	i	i	i	i	i
SMILES	tolC growth inh	CYP2C19 activ	CYP2C19 inh	CYP2C9 act	CYP2C9 inhib	Ecoli WT expand
COc1cccc(NC(=O)N2CCN(c3cccc(C)c3)C(C)C2)c1 (stereo not drawn)	i	i	58.7	i	i	i
O=C1NCC2=C1C(c1ccc(Br)cc1)Nc1ccccc1N2 (stereo not drawn)	i	i	i	i	54.9	i
CCOc1ccc2nc(SCC(=O)N3CCCCCC3)c(C#N)cc2c1	i	i	i	i	69	i
C/C(N)=C(/C#N)C(=O)COC(=O)c1cc(S(=O)(=O)N2CCCCC2)ccc1C	i	i	51	i	i	i
Cc1oc(CC(C)C)cc1C(=O)Nc1ccc(C(=O)O)cc1	i	i	i	i	i	i
O=C(CCc1ccccc1)n1nc(-c2ccco2)nc1SCc1ccccc1	nt	i	i	i	i	i
COc1ccc(Cc2nnc3n2N=C(c2cc4ccccc4o2)CS3)cc1OC	i	nt	nt	nt	nt	nt
O=C(O)c1cc(NCc2ccc3c(c2)OCO3)ccc1N1CCOCC1	i	i	i	i	i	i
O=C(CC1NC2CCCCC2NC1=O)Nc1cccc(C(F)(F)F)c1 (stereo not drawn)	i	i	i	i	i	i
COc1nc(N)c(S(=O)(=O)c2ccccc2)cc1C#N	nt	i	i	2.4	i	i
CCN(CC)S(=O)(=O)c1ccc(NC(=O)Cn2cnc3ccccc3c2=O)cc1	i	i	i	i	67	i
CCCCNC(=O)CSc1nc2ccccc2c(=O)n1C1CCCC1	i	i	i	i	56	i
Cc1cc2nc(SCCN3CCCC3)[nH]c2cc1C	i	i	i	i	i	i
COc1cc(C(=O)N2CCN(C(=O)c3ccco3)CC2)cc(OC)c1OC	i	i	i	i	i	i
Cc1ccc(S(=O)(=O)N2CCCC2C(=O)N(C)Cc2cccs2)cc1 (stereo not drawn)	i	i	i	i	i	i
CC(C)C(c1nnnn1Cc1ccccc1)N1CCc2ccccc2C1 (stereo not drawn)	i	i	i	i	53	i
COc1ccc(NC(C#N)c2ccc(OC)cc2)cc1 (stereo not drawn)	nt	i	i	i	i	i
COc1cccc(-n2c(C)nc3cc(C(=O)O)ccc32)c1	nt	i	i	i	i	i
Cc1ccc(CN2C(=O)C(C)(C)Oc3ccc(C(=O)N4CCCCC4)cc32)cc1	i	i	i	i	57	i
CC(C)(C)NC(=O)CSc1nnc(C2CC2)n1Cc1ccccc1	i	i	i	i	i	i
COCCn1c(N)c(C(=O)NCC2CCCO2)c2nc3ccccc3nc21 (stereo not drawn)	i	i	i	i	i	i
O=C(NC(=S)N1CCCc2ccccc21)c1ccc([N+](=O)[O-])cc1	nt	i	i	i	i	i
CNC(=O)c1sccc1SCc1ccc(Cl)cc1Cl	nt	i	75	i	i	i
CCC(=O)NCCc1nc2ccccc2n1Cc1ccc(C)cc1	nt	i	i	i	i	i
O=C(c1ccc2c(=O)n(-c3ccccc3)c(=O)[nH]c2c1)N1CCCCC1	i	i	i	i	i	i
O=C(CSc1nnc(-c2ccco2)o1)NC(=O)Cc1ccccc1	i	i	i	i	i	i
COc1ccc(C2CC(=O)C(C=NCCN3CCN(C(C)=O)CC3)=C(O)C2)cc1OC (stereo not drawn)	i	i	i	i	i	nt
CCN(CCCNC(=O)CN(C)S(=O)(=O)c1cccc2nsnc12)c1ccccc1	i	i	i	i	74	i
O=C(O)c1cc2cc(F)ccc2[nH]1	i	nt	nt	nt	nt	nt
